{
  "source": "paper PMC5306247",
  "about": "(European Journal of Drug Metabolism and Pharmacokinetics, 2016)",
  "key": {"platelet aggregation": {"tested_on": "platelet aggregation", "settings": "cited from earlier work"}, "[1]": {"assay": "Clinical pharmacokinetics of CLP and its metabolites in plasma", "assay_type": "in vivo, patients (human)", "summary_of_the_method": "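Caucasian patients scheduled for PCI or coronarography got 75 mg daily for 7 days, fasting. On day 7, plasma was sampled at 0.5, 1, 2, 3, 4, 6, 12 and 24 h (44 patients) or at 0.5 and 2 h only (38). Plasma was spiked with piroxicam, acetonitrile-precipitated, filtered, dried and reconstituted for HPLC–MS/MS. Quantifiable ranges were parent 0.25–5, derivatized thiol metabolites 0.25–50 and main metabolite 50–10,000 ng/mL. Tmax was taken directly from measured concentrations.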"}, "[2]": {"settings": "in vivo; cited from earlier work"}, "[3]": {"settings": "cited from earlier work"}, "[4]": {"tested_on": "ADP-induced platelet aggregation", "settings": "75 mg CLP daily"}, "CYP3A4": {"tested_on": "CYP3A4", "settings": "cited from earlier work"}},
  "note": "Several values for one entry are separate records, joined by “and”; a condition that tells them apart may be missing. Identical values can stand only once.",
  "data": [
    {"smiles": "COC(=O)[C@H](c1ccccc1Cl)N1CCC(S)/C(=C\\C(=O)O)C1", "note": "(stereo partly drawn) [H3]", "values": [
      {"measurement": "antiaggregation properties", "setting": "platelet aggregation", "result": "only H4 exhibits antiaggregation properties"}
    ]},
    {"smiles": "COC(=O)C(c1ccccc1Cl)N1CCC(S)C(=CC(=O)O)C1", "note": "(stereo not drawn) [H4]", "values": [
      {"measurement": "antiaggregation properties", "setting": "platelet aggregation", "result": "exhibits antiaggregation properties"}
    ]},
    {"smiles": "O=C(O)[C@H](c1ccccc1Cl)N1CCc2sccc2C1", "note": "[CLPM]", "values": [
      {"measurement": "time after CLP administration up to which concentrations were quantifiable", "setting": "[1]; patients, 75 mg CLP daily, day 7, plasma", "result": "up to 24 h"}
    ]},
    {"smiles": "COC(=O)[C@H](c1ccccc1Cl)N1CCc2sccc2C1", "note": "[CLP, Clopidogrel]", "values": [
      {"measurement": "Tmax", "setting": "[1]; human, plasma, oral, 75 mg", "result": 1, "unit": "h"},
      {"measurement": "share of absorbed drug undergoing bioactivation pathway to thiol metabolite", "setting": "[2]", "result": "Approximately 15%"},
      {"measurement": "patients treated with CLP who respond poorly to the drug", "setting": "[3]", "result": "5–50%"},
      {"measurement": "median AUCagr for wt/wt genotype versus heterozygotes", "setting": "[4]; samples 2–3 h after administration, p = 0.484", "result": "lower"},
      {"measurement": "classification of patients by response to CLP", "setting": "[4]; threshold for CLP resistance AUCagr above 486 AU*min", "result": "Almost all studied patients were classified as responders"}
    ]},
    {"smiles": "COC(=O)[C@H](c1ccccc1Cl)N1CCC2SC(=O)C=C2C1", "note": "(stereo partly drawn) [2-oxo-CLP]", "values": [
      {"measurement": "share of 2-oxo-CLP transformed into the thiol entities by CYP3A4", "setting": "CYP3A4", "result": "~40% and 39.8%"}
    ]}
  ]
}
